Data on 18 compounds can be found in ChEMBL document CHEMBL1667772 (Bioorg Med Chem Lett, 2011).

The source made the active and inactive calls. The rule behind the calls is not given here.

Series [1] concerns Rattus norvegicus. Put plainly: Antihypertensive activity against spontaneously hypertensive rat assessed as decrease in mean blood pressure at 100 mg/kg, po. The format is functional, organism-based. Also noted: dose 100 mg/kg.
Series [2] is described as follows: AUC (24 hrs) in rat at 10 mg/kg, po. Also noted: time < 24 hr, dose 10 mg/kg, route oral. The settings on record: plasma. The format is ADME, organism-based.
Series [3] has as its target Voltage-gated inwardly rectifying potassium channel KCNH2 (Homo sapiens, UniProt Q12809). Put plainly: Inhibition of human ERG by patch clamp analysis. The method in brief: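 hERG inhibition measured by high-throughput patch clamp; percent inhibition at 30 µM.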
(In general: The patch-clamp technique gives a direct electrical read-out from membranes.)

For series [4], the system named is Mus musculus. Put plainly: Antidiabetic activity in diet induced obese mouse assessed as reduction in maximal glucose excursion at 100 mg/kg, po BID for 4 weeks. The format is functional, organism-based. Also on record: dose 100 mg/kg. The method in brief:
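Male C57BL/6 mice fed 45% fat diet plus high fructose corn syrup (0.42 kcal/mL) for 6 weeks beforehand and throughout. Oral gavage BID for 12 weeks. After 4 weeks, intraperitoneal glucose 2 g/kg given 4 h post-dose.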

Series [5] relates to Rattus norvegicus. Put plainly: Antihypertensive activity against AngII-induced hypertension in telemetered rat assessed as decrease in diastolic blood pressure at 50 mg/kg, po. The format is functional, organism-based. Also noted: dose 50 mg/kg. To be noted: Artery. The method in brief:
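Sprague–Dawley rats made hypertensive by continuous AngII infusion, 65 ng/min. Dosed orally twice daily as a suspension in 0.5% carboxymethylcellulose, 0.1% Tween 80. Systolic and diastolic pressure recorded continuously by telemetry and compared against vehicle control.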

For another series, the target named is Cytochrome P450 2C9 (Homo sapiens, UniProt P11712). Put plainly: Inhibition of CYP2C9. The format is ADME.
Series [6] is described as follows: Oral bioavailability in rat. The format is ADME, organism-based. To be noted: in vivo.
In the next series the target is Cytochrome P450 3A4 (Homo sapiens, UniProt P08684). Put plainly: Inhibition of CYP3A4. The format is ADME.
The target of a further series is T1, Cytochrome P450 2B6 (Homo sapiens, UniProt P20813).
T1 sequence (P20813 whole entry): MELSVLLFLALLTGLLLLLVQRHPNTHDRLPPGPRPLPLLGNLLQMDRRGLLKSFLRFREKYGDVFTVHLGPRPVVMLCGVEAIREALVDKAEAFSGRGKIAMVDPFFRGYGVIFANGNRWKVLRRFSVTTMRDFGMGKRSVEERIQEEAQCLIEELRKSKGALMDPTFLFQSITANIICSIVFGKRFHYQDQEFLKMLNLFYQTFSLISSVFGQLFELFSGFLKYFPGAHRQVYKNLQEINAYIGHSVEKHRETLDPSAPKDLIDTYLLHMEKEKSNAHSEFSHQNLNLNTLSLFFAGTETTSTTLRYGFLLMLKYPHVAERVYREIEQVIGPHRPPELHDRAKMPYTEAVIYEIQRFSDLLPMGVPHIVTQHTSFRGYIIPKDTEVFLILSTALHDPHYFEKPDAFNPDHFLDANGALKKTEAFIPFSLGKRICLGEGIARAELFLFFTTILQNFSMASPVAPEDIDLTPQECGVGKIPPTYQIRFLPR
Put plainly: Inhibition of CYP2B6. The format is ADME.

The nature of series [7]: Oral bioavailability in cynomolgus monkey. The settings on record: in vivo. The format is ADME, organism-based, Macaca fascicularis.
Series [8] relates to Mus musculus. Put plainly: Inhibition of soluble epoxide hydrolase in diet induced obese mouse assessed as inhibition of EET hydrolysis at 100 mg/kg, po BID for 12 weeks measured 7 hrs post last dose.
The test system of series [9] is Rattus norvegicus. Put plainly: Antihypertensive activity against AngII-induced hypertension in telemetered rat assessed as decrease in systolic blood pressure at 50 mg/kg, po. To be noted: Artery, read-out: INH.
In the next series the target is T2, Cytochrome P450 1A2 (Homo sapiens, UniProt P05177).
T2 sequence (P05177 whole entry): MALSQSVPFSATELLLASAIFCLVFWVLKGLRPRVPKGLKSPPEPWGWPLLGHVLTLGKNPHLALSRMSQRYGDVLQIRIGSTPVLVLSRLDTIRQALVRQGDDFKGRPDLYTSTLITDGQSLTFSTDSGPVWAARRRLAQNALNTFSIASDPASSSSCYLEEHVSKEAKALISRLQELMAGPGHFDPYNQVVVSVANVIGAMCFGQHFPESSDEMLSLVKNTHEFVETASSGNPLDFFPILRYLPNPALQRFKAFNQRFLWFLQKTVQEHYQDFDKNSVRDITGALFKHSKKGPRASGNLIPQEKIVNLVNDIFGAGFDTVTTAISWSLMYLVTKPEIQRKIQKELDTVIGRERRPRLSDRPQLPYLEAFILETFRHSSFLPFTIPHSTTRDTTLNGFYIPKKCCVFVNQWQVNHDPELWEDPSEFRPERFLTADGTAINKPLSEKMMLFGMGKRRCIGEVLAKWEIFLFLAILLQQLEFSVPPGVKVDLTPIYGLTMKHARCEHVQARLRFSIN
Put plainly: Inhibition of CYP1A2. The format is ADME.

The target in another series is Cytochrome P450 2C19 (Homo sapiens, UniProt P33261). Put plainly: Inhibition of CYP2C19. The format is ADME.
Series [10] deals with T3, Bifunctional epoxide hydrolase 2 (Homo sapiens, UniProt P34913).
T3 sequence (P34913 whole entry): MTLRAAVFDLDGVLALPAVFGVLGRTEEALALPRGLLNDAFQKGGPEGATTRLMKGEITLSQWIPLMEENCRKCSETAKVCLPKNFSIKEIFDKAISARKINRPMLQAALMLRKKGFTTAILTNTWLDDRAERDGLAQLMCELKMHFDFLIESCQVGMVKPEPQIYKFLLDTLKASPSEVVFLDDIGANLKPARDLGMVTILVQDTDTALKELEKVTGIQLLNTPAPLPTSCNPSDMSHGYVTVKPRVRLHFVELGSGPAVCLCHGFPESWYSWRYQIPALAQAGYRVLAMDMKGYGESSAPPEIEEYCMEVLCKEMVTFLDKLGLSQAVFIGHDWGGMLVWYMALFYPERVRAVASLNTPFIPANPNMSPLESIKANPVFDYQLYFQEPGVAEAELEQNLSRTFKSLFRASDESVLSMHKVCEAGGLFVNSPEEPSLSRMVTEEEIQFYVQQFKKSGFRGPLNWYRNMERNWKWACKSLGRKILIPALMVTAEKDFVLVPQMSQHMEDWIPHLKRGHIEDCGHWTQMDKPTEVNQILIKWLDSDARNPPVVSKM
The format is cell-based, HUVEC.

Series [11] deals with T3, Bifunctional epoxide hydrolase 2. Put plainly: Inhibition of human soluble epoxide hydrolase.

Voltage-gated inwardly rectifying potassium channel KCNH2, sequence (Q12809 whole entry): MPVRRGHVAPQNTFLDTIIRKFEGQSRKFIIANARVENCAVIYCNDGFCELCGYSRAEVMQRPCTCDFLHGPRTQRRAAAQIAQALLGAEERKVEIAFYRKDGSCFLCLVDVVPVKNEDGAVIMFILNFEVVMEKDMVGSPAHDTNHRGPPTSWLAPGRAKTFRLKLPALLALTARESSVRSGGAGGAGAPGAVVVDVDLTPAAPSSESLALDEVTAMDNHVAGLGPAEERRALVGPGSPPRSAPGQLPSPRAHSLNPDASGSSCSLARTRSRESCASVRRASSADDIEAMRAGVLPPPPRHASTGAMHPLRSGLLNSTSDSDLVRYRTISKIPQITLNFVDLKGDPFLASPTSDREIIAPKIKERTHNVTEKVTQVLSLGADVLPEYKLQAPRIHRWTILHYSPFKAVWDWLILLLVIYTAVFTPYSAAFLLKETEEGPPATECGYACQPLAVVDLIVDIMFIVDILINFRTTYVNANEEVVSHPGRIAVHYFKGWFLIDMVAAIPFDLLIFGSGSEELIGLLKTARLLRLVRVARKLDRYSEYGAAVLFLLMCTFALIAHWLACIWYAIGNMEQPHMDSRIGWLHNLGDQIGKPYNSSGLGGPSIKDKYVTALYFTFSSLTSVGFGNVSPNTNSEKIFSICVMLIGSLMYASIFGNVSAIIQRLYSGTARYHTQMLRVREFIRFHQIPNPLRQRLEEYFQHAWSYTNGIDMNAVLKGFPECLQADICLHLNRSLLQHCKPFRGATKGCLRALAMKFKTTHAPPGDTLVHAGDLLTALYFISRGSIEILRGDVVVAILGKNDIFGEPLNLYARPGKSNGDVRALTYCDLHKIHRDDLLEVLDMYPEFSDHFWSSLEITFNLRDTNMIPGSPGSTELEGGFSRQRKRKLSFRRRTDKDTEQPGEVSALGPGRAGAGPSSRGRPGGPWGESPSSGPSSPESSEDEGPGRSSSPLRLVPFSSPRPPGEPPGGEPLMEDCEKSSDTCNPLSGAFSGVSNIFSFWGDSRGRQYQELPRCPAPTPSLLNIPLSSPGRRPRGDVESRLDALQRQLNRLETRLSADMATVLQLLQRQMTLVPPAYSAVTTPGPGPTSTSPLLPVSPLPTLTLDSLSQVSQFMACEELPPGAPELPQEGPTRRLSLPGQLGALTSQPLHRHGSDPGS
Cytochrome P450 2C19, sequence (P33261 whole entry): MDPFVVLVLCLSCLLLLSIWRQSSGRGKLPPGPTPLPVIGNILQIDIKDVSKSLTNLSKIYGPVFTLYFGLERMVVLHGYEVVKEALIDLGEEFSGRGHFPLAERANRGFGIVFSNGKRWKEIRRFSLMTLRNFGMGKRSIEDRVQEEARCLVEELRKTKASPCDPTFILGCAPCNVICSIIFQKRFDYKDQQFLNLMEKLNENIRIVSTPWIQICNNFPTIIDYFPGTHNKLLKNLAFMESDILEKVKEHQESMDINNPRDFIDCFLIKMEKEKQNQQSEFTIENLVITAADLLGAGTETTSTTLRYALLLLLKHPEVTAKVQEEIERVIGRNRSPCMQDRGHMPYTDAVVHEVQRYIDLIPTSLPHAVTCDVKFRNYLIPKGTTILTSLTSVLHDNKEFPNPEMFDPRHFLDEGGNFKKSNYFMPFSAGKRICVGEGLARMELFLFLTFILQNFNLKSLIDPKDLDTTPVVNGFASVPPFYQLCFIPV
Cytochrome P450 3A4, sequence (P08684 whole entry): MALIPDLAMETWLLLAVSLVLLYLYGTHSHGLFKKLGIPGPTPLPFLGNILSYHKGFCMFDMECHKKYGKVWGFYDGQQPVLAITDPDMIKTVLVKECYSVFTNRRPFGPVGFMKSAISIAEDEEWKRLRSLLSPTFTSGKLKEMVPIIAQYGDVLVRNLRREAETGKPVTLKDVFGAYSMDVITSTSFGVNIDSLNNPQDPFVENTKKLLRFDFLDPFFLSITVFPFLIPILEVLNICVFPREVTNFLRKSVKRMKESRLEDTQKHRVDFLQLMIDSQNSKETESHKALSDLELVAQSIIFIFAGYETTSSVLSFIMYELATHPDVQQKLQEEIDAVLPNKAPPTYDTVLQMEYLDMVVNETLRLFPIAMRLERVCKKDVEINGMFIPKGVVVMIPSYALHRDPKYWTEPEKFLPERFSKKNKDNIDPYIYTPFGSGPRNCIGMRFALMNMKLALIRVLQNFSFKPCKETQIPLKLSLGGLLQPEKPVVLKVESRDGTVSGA
Cytochrome P450 2C9, sequence (P11712 whole entry): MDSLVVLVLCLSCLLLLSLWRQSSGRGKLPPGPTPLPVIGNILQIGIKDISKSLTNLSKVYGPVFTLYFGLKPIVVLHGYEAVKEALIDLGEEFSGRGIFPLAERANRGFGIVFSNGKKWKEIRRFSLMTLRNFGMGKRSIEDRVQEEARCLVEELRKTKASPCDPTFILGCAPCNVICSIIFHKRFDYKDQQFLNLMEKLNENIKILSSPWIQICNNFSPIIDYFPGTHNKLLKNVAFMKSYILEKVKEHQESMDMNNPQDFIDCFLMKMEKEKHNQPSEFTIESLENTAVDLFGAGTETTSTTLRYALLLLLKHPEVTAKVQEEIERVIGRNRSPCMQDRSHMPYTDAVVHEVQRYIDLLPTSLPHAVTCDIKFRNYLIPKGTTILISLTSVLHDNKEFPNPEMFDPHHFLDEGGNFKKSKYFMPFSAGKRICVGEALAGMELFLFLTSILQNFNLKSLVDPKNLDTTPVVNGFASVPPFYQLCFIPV

The term AUC denotes concentration integrated over time. Broadly, the bioavailability is dose-corrected exposure relative to a reference, in per cent. As for `CC(=O)N1CCC(NC(=O)NC23CC4CC(CC(C4)C2)C3)CC1` [AR9281], in the series on Rattus norvegicus [1], the result was inactive. For the same compound, the AUC at 24 h in series [2] is 720 ng·h/mL. In addition, the “inhibition (INH)” value in series [3] was less than 8%; on Cytochrome P450 2C9, “Not Active”; against Cytochrome P450 3A4, “Not Active”; against Cytochrome P450 2B6, “Not Active”; at Cytochrome P450 1A2, “Not Active”; on Cytochrome P450 2C19 it was “Not Active”. For the same compound, the outcome in the series on Mus musculus [4], in the series with Rattus norvegicus [5] and in the series with Mus musculus [8] was Active. Moreover, the bioavailability in series [6] came to 100%; in series [7], 25%. In addition, the inhibition in vivo at 50 mg/kg with Rattus norvegicus [9] turned out to be 8%.

The term IC50 denotes the point on the concentration scale where inhibition reaches its midpoint. As to `CC(=O)N1CCC(NC(=O)NC2CCC(C)(C)CC2)CC1`, in series [3], the “inhibition (INH)” value was 0.8%. Moreover, the values for the IC50 in [10] and in [11] were 38 nM and 6 nM, respectively.

Turning to `CC(=O)N1CCC(NC(=O)Nc2ccc(C(F)(F)F)cc2)CC1`, the AUC at 24 h in series [2] came out at 13100 ng·h/mL.

In the case of `CC(C)S(=O)(=O)N1CCC(NC(=O)Nc2ccc(OC(F)(F)F)cc2)CC1`, the AUC at 24 h in [2] was 7300 ng·h/mL. Besides, the “inhibition (INH)” value in series [3] was determined as 11%. In series [10], the IC50 was determined as 64 nM.

In [11], `CC(=O)N1CCC(NC(=O)NC2CCCCC2)CC1` gave an IC50 of 29 nM.

In the case of `O=C(NC1CCCCC1)NC1CCN(C(=O)c2ccccn2)CC1`, the AUC at 24 h in series [2] was 8320 ng·h/mL. Also, the “inhibition (INH)” value in [3] is on record as 3.4%. Besides, the IC50 stood at 67 nM in series [10] and 6.4 nM in series [11].

In turn, `CS(=O)(=O)N1CCC(NC(=O)NC23CC4CC(CC(C4)C2)C3)CC1` returned an AUC at 24 h in series [2] of 640 ng·h/mL. For the same compound, the “inhibition (INH)” value in [3] is -2.8%. Also, the IC50 in [10] came to 3.9 nM; in [11], 1.9 nM.

In turn, `CC(C)S(=O)(=O)N1CCC(NC(=O)Nc2ccc(C(F)(F)F)cc2)CC1` came in with an AUC at 24 h in series [2] of 5890 ng·h/mL. For the same compound, the “inhibition (INH)” value in [3] is 13%.

Take `CC(=O)N1CCC(NC(=O)NC2CCCCCC2)CC1`: the AUC at 24 h in series [2] worked out at 7840 ng·h/mL. In series [3], the “inhibition (INH)” value came to 9%. The IC50 in series [10] came to 27 nM; in series [11], 0.8 nM.

In turn, `CS(=O)(=O)N1CCC(NC(=O)Nc2ccc(C(F)(F)F)cc2)CC1` registered an AUC at 24 h in series [2] of 6850 ng·h/mL.

The compound `CC(=O)N1CCC(NC(=O)NC2CCC(C(C)(C)C)CC2)CC1` (stereo not given) yielded an AUC at 24 h in series [2] of 1780 ng·h/mL. Further, in [3], the “inhibition (INH)” value came out at 7%. Further, the IC50 amounted to 270 nM in series [10] and 13 nM in series [11].

Turning to `CC(=O)N1CCC(NC(=O)NC2CCC(F)(F)CC2)CC1`, the midpoint of inhibition in series [11], the IC50, lay at 185 nM.

Compound `CC(=O)N1CCC(NC(=O)NC2CC3(C)CCC2CC3)CC1` (stereo not given) registered an AUC at 24 h in series [2] of 1480 ng·h/mL. The IC50 in series [10] came out at 300 nM; in series [11] it was 25 nM.

Compound `CC(=O)N1CCC(NC(=O)NC23CC4CC(F)(CC(F)(C4)C2)C3)CC1` yielded an IC50 in series [11] of 58 nM.

`CC(=O)N1CCC(NC(=O)Nc2cccc(C(F)(F)F)c2)CC1`: in [2], the AUC at 24 h is 19600 ng·h/mL. In addition, the “inhibition (INH)” value in [3] is reported as 10%. In [10], this compound displayed an IC50 of 226 nM.

On to `CC(=O)N1CCC(NC(=O)NC2C3CCC2CC3)CC1` (stereo not given), for which the IC50 in [10] was 120 nM; in [11], 14 nM.

With `O=C(Nc1ccc(OC(F)(F)F)cc1)NC1CCN(C(=O)c2cccnc2)CC1`, the AUC at 24 h in series [2] was 11300 ng·h/mL. In addition, the “inhibition (INH)” value in [3] is listed as 57%. The IC50 in series [10] was 6.7 nM.

Compound `CC(=O)N1CCC(NC(=O)NC23CC4(F)CC(F)(CC(F)(C4)C2)C3)CC1` gave an IC50 in series [11] of 120 nM.
